Source: ChEMBL document CHEMBL1125331, “6-Hydroxy-3-n-propyl-2,3,4,5-tetrahydro-1H-3-benzazepine and analogs: new centrally acting 5-HT1A receptor agonists” (J Med Chem, 1992)

Experiments:
Rattus norvegicus [1] = experiment: Effect evaluated in vivo on 5-HTP accumulation in limbic system at a dose 12.5 umol/kg (s.c.); assay type: functional
Procedure, shortened: (§1)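 Male Sprague-Dawley rats (200–300 g) were pretreated with reserpine 5 mg/kg sc 18 h before. Test compound was given sc at 5 mL/kg in neutral solution. 5-HT synthesis rate was indexed by […] 5-HTP accumulation after decarboxylase inhibition with NSD 1015, measured by HPLC-electrochemical detection. Dose-response used 4–6 dose levels, n = 4.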

Rattus norvegicus [2] = experiment: Effect evaluated in vivo on 5-HTP accumulation in NE-rich hemispheres at a 12.5 dose uM/kg(sc); assay type: functional
Procedure, shortened: (§2)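 Male Sprague-Dawley rats (200–300 g) were pretreated with reserpine 5 mg/kg sc 18 h beforehand. Test drug was given at neutral pH, 5 mL/kg. Aromatic amino acid decarboxylase was blocked with NSD 1015. 5-HTP in the dissected brain region was assayed by HPLC with electrochemical detection.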

Rattus norvegicus [3] = experiment: Effect evaluated in vivo on 5-HTP accumulation in limbic system at a dose 3.1 umol/kg (s.c.); assay type: functional; procedure, shortened: as §1
Rattus norvegicus [4] = experiment: Effect evaluated in vivo on NE synthesis in NE-rich hemispheres after subcutaneous administration; assay type: functional; settings: sc
Procedure, shortened: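 Rats pretreated with reserpine 5 mg/kg sc 18 h before received test compound sc at 5 mL/kg in neutral solution. After decarboxylase inhibition with NSD 1015, dopa accumulation in hemispheres (mainly cortex) was measured by HPLC-electrochemical detection as an index of NE synthesis. Dose-response used 4–6 dose levels, n = 4.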

Rattus norvegicus [5] = experiment: Effect evaluated in vivo on 5-HTP accumulation in NE-rich hemispheres at a 0.80 dose uM/kg(po); assay type: functional; procedure, shortened: as §2
Rattus norvegicus [6] = experiment: Effect evaluated in vivo on 5-HTP accumulation in corpus striatum after perioral administration; assay type: functional; procedure, shortened: as §2
Rattus norvegicus [7] = experiment: Effect evaluated in vivo on 5-HTP accumulation in NE-rich hemispheres at a 3.1 dose uM/kg(po); assay type: functional; procedure, shortened: as §2
Rattus norvegicus [8] = experiment: The compound was tested in vivo for locomotor activity in rats at 50 umol/kg after perioral administration; assay type: functional
Procedure, shortened: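 Reserpine-pretreated rats (5 mg/kg sc, 18 h before) received test compound orally. Photocell motility counts were accumulated over 30 min, and gross behaviour, including 5-HT syndrome, was observed.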

Rattus norvegicus [9] = experiment: Effect evaluated in vivo on 5-HTP accumulation in corpus striatum at a dose 50 umol/kg (p.o.); assay type: functional; procedure, shortened: as §2
Rattus norvegicus [10] = experiment: Effect evaluated in vivo on 5-HTP accumulation in NE-rich hemispheres at a 3.1 dose uM/kg(sc); assay type: functional; procedure, shortened: as §2
Rattus norvegicus [11] = experiment: Effect evaluated in vivo on 5-HTP accumulation in corpus striatum at a dose 0.80 umol/kg (p.o.); assay type: functional; procedure, shortened: as §2
Rattus norvegicus [12] = experiment: Effect evaluated in vivo on 5-HTP accumulation in limbic system at a dose 50 umol/kg (p.o.); assay type: functional
Procedure, shortened: (§3)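 Oral dosing in male Sprague-Dawley rats (200–300 g) pretreated with reserpine 5 mg/kg sc 18 h before. After decarboxylase inhibition with NSD 1015, brain 5-HTP or dopa accumulation (HPLC-electrochemical detection) indexed 5-HT synthesis, DA synthesis (limbic) or NE synthesis (hemispheres, mainly cortex).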

D(2) dopamine receptor = D(2) dopamine receptor (Rattus norvegicus, UniProt P61169); experiment: Inhibitory activity against Dopamine receptor D2 in rats using [3H]spiperone as radioligand
Chain of D(2) dopamine receptor (P61169 whole entry): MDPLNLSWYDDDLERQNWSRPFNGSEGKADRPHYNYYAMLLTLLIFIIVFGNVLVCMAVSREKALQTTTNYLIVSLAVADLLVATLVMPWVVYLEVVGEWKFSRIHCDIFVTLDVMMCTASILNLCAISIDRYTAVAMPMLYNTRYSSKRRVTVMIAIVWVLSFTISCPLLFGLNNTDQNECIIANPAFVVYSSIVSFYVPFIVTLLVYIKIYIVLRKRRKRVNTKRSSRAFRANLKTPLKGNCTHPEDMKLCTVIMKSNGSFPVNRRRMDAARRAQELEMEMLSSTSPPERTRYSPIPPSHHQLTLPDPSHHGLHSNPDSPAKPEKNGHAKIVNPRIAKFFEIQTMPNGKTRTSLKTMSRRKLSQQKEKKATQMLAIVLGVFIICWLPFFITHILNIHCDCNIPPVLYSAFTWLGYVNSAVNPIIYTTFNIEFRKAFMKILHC
Procedure, shortened: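 Rat striatal membranes in 50 mM potassium phosphate buffer pH 7.4 were incubated with 0.5 nM [3H]spiperone for 10 min at 37 °C. Specific binding was defined with 10 μM 6,7-ADTN.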

Rattus norvegicus [13] = experiment: Effect evaluated in vivo on 5-HTP accumulation in NE-rich hemispheres at a 50 dose uM/kg(po); assay type: functional; procedure, shortened: as §2
Rattus norvegicus [14] = experiment: Effect evaluated in vivo on 5-HTP accumulation in corpus striatum at a dose 0.78 umol/kg (s.c.); assay type: functional; procedure, shortened: as §2
Rattus norvegicus [15] = experiment: Effect evaluated in vivo on 5-HTP accumulation in corpus striatum at a dose 3.1 umol/kg (p.o.); assay type: functional; procedure, shortened: as §2
Rattus norvegicus [16] = experiment: Effect evaluated in vivo on 5-HTP accumulation synthesis in NE-rich hemispheres after perioral administration; assay type: functional; procedure, shortened: as §3
Rattus norvegicus [17] = experiment: The compound was tested in vivo for locomotor activity in rats at 50 umol/kg after subcutaneous administration; assay type: functional
Procedure, shortened: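 Male Sprague-Dawley rats received reserpine 5 mg/kg sc in the neck 18 h before testing. Test compound was given sc in the neck (n = 4). Rats were placed singly in photocell motility meters immediately after dosing, and counts were accumulated over 30 min (tests 9 a.m.–1 p.m.). Gross behaviour, including 5-HT syndrome, was observed throughout.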

Rattus norvegicus [18] = experiment: Effect evaluated in vivo on 5-HTP accumulation in NE-rich hemispheres at a 0.78 dose uM/kg(sc); assay type: functional; procedure, shortened: as §2
Rattus norvegicus [19] = experiment: Effect evaluated in vivo on 5-HTP accumulation in NE-rich hemispheres at a 50 dose uM/kg(sc); assay type: functional; procedure, shortened: as §2
Rattus norvegicus [20] = experiment: Effect evaluated in vivo on 5-HTP accumulation in limbic system at a dose 0.78 umol/kg (s.c.); assay type: functional; procedure, shortened: as §2
Rattus norvegicus [21] = experiment: Effect evaluated in vivo on 5-HTP accumulation in corpus striatum after subcutaneous administration; assay type: functional; settings: sc; procedure, shortened: as §2
Rattus norvegicus [22] = experiment: Effect evaluated in vivo on 5-HTP accumulation in corpus striatum at a dose 12.5 umol/kg (p.o.); assay type: functional; procedure, shortened: as §2
Rattus norvegicus [23] = experiment: Effect evaluated in vivo on 5-HTP accumulation in corpus striatum at a dose 3.1 umol/kg (s.c.); assay type: functional; procedure, shortened: as §2
[24] = target: T1, 5-hydroxytryptamine receptor 1A (Rattus norvegicus, UniProt P19327); experiment: Inhibitory activity against 5-hydroxytryptamine 1A receptor in rats, using [3H]8-OH-DPAT as radioligand
T1 sequence (P19327 whole entry): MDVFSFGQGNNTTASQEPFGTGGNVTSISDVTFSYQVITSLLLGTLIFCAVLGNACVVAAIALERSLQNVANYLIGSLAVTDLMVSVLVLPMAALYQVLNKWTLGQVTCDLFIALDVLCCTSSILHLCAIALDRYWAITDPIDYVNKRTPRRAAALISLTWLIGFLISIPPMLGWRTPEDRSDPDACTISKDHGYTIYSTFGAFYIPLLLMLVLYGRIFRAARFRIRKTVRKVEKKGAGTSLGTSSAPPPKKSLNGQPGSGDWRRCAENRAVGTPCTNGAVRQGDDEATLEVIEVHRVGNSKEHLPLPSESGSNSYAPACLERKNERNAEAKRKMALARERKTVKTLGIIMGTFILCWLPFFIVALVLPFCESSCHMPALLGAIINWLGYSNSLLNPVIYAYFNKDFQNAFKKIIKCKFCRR
Procedure, shortened: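 Rat whole-brain membranes (minus brainstem and cerebellum) in 50 mM Tris pH 8.0 with 120 mM NaCl, 4 mM CaCl2, 4 mM MgCl2 and 10 μM pargyline. Rapid filtration, then scintillation counting. Nonspecific binding defined with 10 μM 5-HT. IC50 by semi-log plot and linear regression.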

Rattus norvegicus [25] = experiment: Effect evaluated in vivo on 5-HTP accumulation in rats limbic system at a dose 50 umol/kg (s.c.); assay type: functional; procedure, shortened: as §1
Rattus norvegicus [26] = experiment: Effect evaluated in vivo on 5-HTP accumulation in limbic system at a dose 12.5 umol/kg (p.o.); assay type: functional; procedure, shortened: as §3
Rattus norvegicus [27] = experiment: Effect evaluated in vivo on 5-HTP accumulation in limbic system at a dose 0.80 umol/kg (p.o.); assay type: functional; procedure, shortened: as §3
Rattus norvegicus [28] = experiment: Effect evaluated in vivo on 5-HTP accumulation in limbic system after subcutaneous administration; assay type: functional; settings: sc; procedure, shortened: as §2
Rattus norvegicus [29] = experiment: Effect evaluated in vivo on 5-HTP accumulation in limbic system after perioral administration; assay type: functional; procedure, shortened: as §2
Rattus norvegicus [30] = experiment: Effect evaluated in vivo on 5-HTP accumulation in corpus striatum at a dose 12.5 umol/kg (s.c.); assay type: functional; procedure, shortened: as §2
Rattus norvegicus [31] = experiment: Effect evaluated in vivo on 5-HTP accumulation in NE-rich hemispheres at a 12.5 dose uM/kg(po); assay type: functional; procedure, shortened: as §2
Rattus norvegicus [32] = experiment: Effect evaluated in vivo on 5-HTP accumulation in limbic system at a dose 3.1 umol/kg (p.o.); assay type: functional; procedure, shortened: as §3
Rattus norvegicus [33] = experiment: Effect evaluated in vivo on 5-HTP accumulation in corpus striatum at a dose 0.20 umol/kg (s.c.); assay type: functional; procedure, shortened: as §2
Rattus norvegicus [34] = experiment: Effect evaluated in vivo on 5-HTP accumulation in NE-rich hemispheres at a 0.80 dose uM/kg(sc); assay type: functional; procedure, shortened: as §2
Rattus norvegicus [35] = experiment: Effect evaluated in vivo on 5-HTP accumulation in limbic system at a dose 50 umol/kg (s.c.); assay type: functional; procedure, shortened: as §1
Rattus norvegicus [36] = experiment: Effect evaluated in vivo on 5-HTP accumulation in limbic system at a dose 0.80 umol/kg (s.c.); assay type: functional; procedure, shortened: as §1
Rattus norvegicus [37] = experiment: Effect evaluated in vivo on 5-HTP accumulation in limbic system at a dose 0.20 umol/kg (s.c.); assay type: functional; procedure, shortened: as §2
Rattus norvegicus [38] = experiment: Effect evaluated in vivo on 5-HTP accumulation in corpus striatum at a dose 0.80 umol/kg (s.c.); assay type: functional; procedure, shortened: as §2
Rattus norvegicus [39] = experiment: Effect evaluated in vivo on 5-HTP accumulation in NE-rich hemispheres after subcutaneous administration; assay type: functional; settings: sc; procedure, shortened: as §2
Rattus norvegicus [40] = experiment: Effect evaluated in vivo on 5-HTP accumulation in corpus striatum at a dose 50 umol/kg (s.c.); assay type: functional; procedure, shortened: as §2
Rattus norvegicus [41] = experiment: Effect evaluated in vivo on 5-HTP accumulation in NE-rich hemispheres after perioral administration; assay type: functional; procedure, shortened: as §2
Rattus norvegicus [42] = experiment: Effect evaluated in vivo on 5-HTP accumulation in NE-rich hemispheres at a 0.20 dose uM/kg(sc); assay type: functional; procedure, shortened: as §2

Compound	Control (Rattus norvegicus [3]) [%]	ED50 (Rattus norvegicus [6]) [µmol/kg]	Locomotor activity (Rattus norvegicus [8])	Control (Rattus norvegicus [9]) [%]	Control (Rattus norvegicus [10]) [%]	Control (Rattus norvegicus [11]) [%]	Control (Rattus norvegicus [12]) [%]	IC50 (D(2) dopamine receptor) [nM]	Control (Rattus norvegicus [15]) [%]	Locomotor activity (Rattus norvegicus [17])	Control (Rattus norvegicus [19]) [%]	ED50 (Rattus norvegicus [21]) [µmol/kg]	Control (Rattus norvegicus [22]) [%]	Control (Rattus norvegicus [23]) [%]	IC50 [24] [nM]	Control (Rattus norvegicus [26]) [%]	Control (Rattus norvegicus [27]) [%]	ED50 (Rattus norvegicus [28]) [µmol/kg]	ED50 (Rattus norvegicus [29]) [µmol/kg]	Control (Rattus norvegicus [32]) [%]	further results
COc1cccc2c1CCN(CC1CC1)CC2	67	7	31	48	77	102	48	7600	59	107	43	2.5	77	68	120	83	101	1.7	5.5	70	Control (Rattus norvegicus [1]): 56%; Control (Rattus norvegicus [2]): 85%; ED50 (Rattus norvegicus [4]): 4 µmol/kg; Control (Rattus norvegicus [5]): 102%; Control (Rattus norvegicus [7]): 75%; Control (Rattus norvegicus [13]): 50%; Control (Rattus norvegicus [14]): 88%; ED50 (Rattus norvegicus [16]): 6.5 µmol/kg; Control (Rattus norvegicus [18]): 95%; Control (Rattus norvegicus [20]): 84%; Control (Rattus norvegicus [25]): 42%; Control (Rattus norvegicus [30]): 60%; Control (Rattus norvegicus [31]): 89%
CCCN1CCc2c(Br)ccc(OC)c2CC1	69	14	21	50	83	112	48	680	96	108	43	3.2	77	71	28	76	88	2.7	13	90	Control (Rattus norvegicus [33]): 117%; Control (Rattus norvegicus [34]): 111%; Control (Rattus norvegicus [35]): 48%; Control (Rattus norvegicus [36]): 118%; Control (Rattus norvegicus [37]): 108%; Control (Rattus norvegicus [38]): 130%; ED50 (Rattus norvegicus [39]): 5 µmol/kg; Control (Rattus norvegicus [40]): 50%; ED50 (Rattus norvegicus [41]): 21 µmol/kg; Control (Rattus norvegicus [42]): 102%
